# Experimental data gathered from unrelated publications.
# Lines come from different studies, so protocols differ.
SMILES,tested on,test,setting,quantity,value
c1ccc(Oc2ccc(Nc3c4c(nc5ccccc35)CCC4)cc2)cc1,Leishmania donovani,parasite growth,"33.33 µM, promastigote",inhibition,91%
CC(C)C[C@H](NC(=O)[C@H](CCCCN)NC(=O)[C@H](Cc1c[nH]c2ccccc12)NC(=O)[C@H](CCCCN)NC(=O)[C@H](CCCCN)NC(=O)[C@H](CC(C)C)NC(=O)[C@H](Cc1ccccc1)NC(=O)[C@H](CCCCN)NC(=O)[C@H](CCC(=O)O)NC(=O)[C@H](CC(C)C)NC(=O)[C@H](CC(C)C)NC(=O)[C@H](CCCCN)NC(=O)[C@@H](N)CCCNC(=N)N)C(N)=O,A549,"cell growth or viability, MTT",24 h,IC50,76 µM
Cc1cc(=O)oc2cc(OCCCC[Se]C#N)ccc12,A549,"cell growth or viability, SRB",,GI50,0.78 µM
CCOc1ccc(Nc2c3c(nc4ccccc24)CCC3)cc1,Leishmania donovani,parasite growth,"8 µM, intracellular, amastigote",inhibition,69%
COc1ccccc1C=Nc1ccc(SCc2cc(=O)c(O)co2)cc1,,"ABTS scavenging, absorbance",,IC50,21.4 µM
N#C[Se]CCCCOc1ccc2c(-c3ccccc3)cc(=O)oc2c1,A549,"cell growth or viability, SRB",,GI50,29 µM
O=c1cc(CSc2ccc(N=Cc3ccccc3C(F)(F)F)cc2)occ1O,,"ABTS scavenging, absorbance",,IC50,39.8 µM
CC(C)C[C@H](NC(=O)[C@H](CCCCN)NC(=O)[C@H](CC(C)C)NC(=O)[C@H](Cc1ccccc1)NC(=O)[C@H](CC(C)C)NC(=O)[C@H](CCCCN)NC(=O)[C@H](CCCCN)NC(=O)[C@H](CC(C)C)NC(=O)[C@H](CC(C)C)NC(=O)[C@H](CCCCN)NC(=O)[C@@H](N)CCCNC(=N)N)C(=O)N[C@@H](CCCCN)C(=O)N[C@@H](CCCCN)C(N)=O,A549,"cell growth or viability, MTT",24 h,IC50,164 µM
O=C(Nc1ccc(Cl)cc1)Nc1cccc(-c2cn(Cc3ccc(Br)cc3)nn2)c1,A549,"cell growth or viability, CCK-8","50 µM, 72 h",viability,123%
O=c1cc(CSc2ccc(N=Cc3ccc(O)cc3)cc2)occ1O,,"ABTS scavenging, absorbance",,IC50,20.3 µM
N.N.[Cl][Pt][Cl],WSU-NHL,"cell growth or viability, ATP luminescence","10 µM, 72 h",inhibition,100%
O=c1cc(CSc2ccc(N=Cc3ccccc3[N+](=O)[O-])cc2)occ1O,,"ABTS scavenging, absorbance",,IC50,42.6 µM
CC[C@H](C)[C@H](NC(=O)[C@H](CCCNC(=N)N)NC(=O)[C@H](CCCNC(=N)N)NC(=O)[C@H](CCSC)NC(=O)[C@H](CCCNC(=N)N)NC(=O)[C@H](CCCNC(=N)N)NC(=O)[C@H](CCCNC(=N)N)NC(=O)[C@H](CC(C)C)NC(=O)[C@H](CCCNC(=N)N)NC(=O)CNC(=O)[C@H](Cc1c[nH]c2ccccc12)NC(=O)[C@@H](N)CCSC)C(=O)N[C@@H](CCCCN)C(N)=O,A549,"cell growth or viability, MTT",24 h,IC50,> 500 µM
